According to ChEMBL document CHEMBL1121680, “2,4-Diamino-5-benzylpyrimidines and analogues as antibacterial agents. 5. 3',5'-Dimethoxy-4'-substituted-benzyl analogues of trimethoprim” (J Med Chem, 1981):
Values belong to the compound of their own block, whether it stands above or below them.

Key:
[1] = target: T1, Dihydrofolate reductase (Rattus norvegicus) (UniProt Q920D2); assay: Compound was tested for inhibitory activity against Dihydrofolate reductase of rat liver at 40000 M
T1 sequence (whole entry): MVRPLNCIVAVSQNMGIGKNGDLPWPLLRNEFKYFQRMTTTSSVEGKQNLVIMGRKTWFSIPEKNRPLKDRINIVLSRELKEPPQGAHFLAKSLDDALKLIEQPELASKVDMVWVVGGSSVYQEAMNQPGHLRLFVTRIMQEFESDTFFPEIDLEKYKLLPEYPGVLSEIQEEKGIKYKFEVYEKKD

Oryctolagus cuniculus = assay: Peak serum concentration reached within 1 hr of administration of 5 mg/kg oral dose; type: functional, organism-based; set-up: dose 5 mg/kg
Mus musculus [2] = organism: Mus musculus; conditions: Serum
Mus musculus [3] = organism: Mus musculus; conditions: Serum; remark: listed apart in the source
Dihydrofolate reductase = target: T2, Dihydrofolate reductase (Rattus norvegicus, UniProt Q920D2); assay: Inhibition of rat liver Dihydrofolate reductase.; conditions: read-out: I50
T2 sequence (Q920D2 whole entry): T1 sequence (whole entry)

Escherichia coli [4] = assay: Antimicrobial activity against Escherichia coli CN348 in mice in experiment 1; type: functional, Mus musculus
Escherichia coli [5] = assay: Antimicrobial activity against Escherichia coli CN348 in mice in experiment 2; type: functional, Mus musculus
Escherichia coli [6] = assay: Antimicrobial activity against Escherichia coli CN348 in mice in experiment 3; type: functional, Mus musculus
Klebsiella pneumoniae [7] = assay: Antimicrobial activity against Klebsiella pneumoniae CN3632 in mice in experiment 1; type: functional, Mus musculus
Klebsiella pneumoniae [8] = assay: Antimicrobial activity against Klebsiella pneumoniae CN3632 in mice in experiment 3; type: functional, Mus musculus
Mus musculus [9] = assay: Concentration of compound in serum of mouse 10 min after oral administration of 10 mg dose; type: functional, organism-based
Procedure, shortened: (§1)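 Single po dose (10 or 2 mg per mouse) to groups of three mice (18–20 g); ~0.2 mL blood drawn from supraorbital plexus at 10–360 min and pooled; serum drug level assayed microbiologically with Bacillus pumilus as test organism. Half-life calculated from curve slopes once compound apparently evenly distributed.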

Mus musculus [10] = assay: Concentration of compound in serum of mouse 10 min after oral administration of 2 mg dose; type: functional, organism-based; procedure, shortened: as §1
Mus musculus [11] = assay: Concentration of compound in serum of mouse 180 min after oral administration of 10 mg dose; type: functional, organism-based; procedure, shortened: as §1
Mus musculus [12] = assay: Concentration of compound in serum of mouse 180 min after oral administration of 2 mg dose; type: functional, organism-based; procedure, shortened: as §1
Mus musculus [13] = assay: Concentration of compound in serum of mouse 30 min after oral administration of 10 mg dose; type: functional, organism-based; procedure, shortened: as §1
Mus musculus [14] = assay: Concentration of compound in serum of mouse 30 min after oral administration of 2 mg dose; type: functional, organism-based; procedure, shortened: as §1
Mus musculus [15] = assay: Concentration of compound in serum of mouse 360 min after oral administration of 10 mg dose; type: functional, organism-based; procedure, shortened: as §1
Mus musculus [16] = assay: Concentration of compound in serum of mouse 360 min after oral administration of 2 mg dose; type: functional, organism-based; procedure, shortened: as §1
Mus musculus [17] = assay: Concentration of compound in serum of mouse 90 min after oral administration of 10 mg dose; type: functional, organism-based; procedure, shortened: as §1
Mus musculus [18] = assay: Concentration of compound in serum of mouse 90 min after oral administration of 2 mg dose; type: functional, organism-based; procedure, shortened: as §1
Mus musculus [19] = assay: Half-life in serum of mice after oral administration of 2 mg dose; type: functional, organism-based; procedure, shortened: as §1
Proteus vulgaris [20] = assay: Antimicrobial activity against Proteus vulgaris CN329 in mice in experiment 1; type: functional, Mus musculus
Proteus vulgaris [21] = assay: Antimicrobial activity against Proteus vulgaris CN329 in mice in experiment 2; type: functional, Mus musculus
Staphylococcus aureus [22] = assay: Antimicrobial activity against Staphylococcus aureus CN491 in mice in experiment 1; type: functional, Mus musculus
Staphylococcus aureus [23] = assay: Antimicrobial activity against Staphylococcus aureus CN491 in mice in experiment 2; type: functional, Mus musculus
Staphylococcus aureus [24] = assay: Antimicrobial activity against Staphylococcus aureus CN491 in mice in experiment 3; type: functional, Mus musculus
Streptococcus pyogenes [25] = assay: Antimicrobial activity against streptococcus pyogenes CN10 in mice in experiment 2; type: functional, Mus musculus
Mus musculus [26] = assay: Half-life in serum of mice after oral administration of 10 mg dose; type: functional, organism-based; procedure, shortened: as §1
Streptococcus pyogenes [27] = assay: Antimicrobial activity against streptococcus pyogenes CN10 in mice in experiment 3; type: functional, Mus musculus
[28] = target: T1, Dihydrofolate reductase (Rattus norvegicus); assay: Percent inhibition of compound against Dihydrofolate Reductase of rat liver at 16000 M
[29] = target: T1, Dihydrofolate reductase (Rattus norvegicus); assay: Compound was tested for inhibitory activity against Dihydrofolate reductase of rat liver at 22400 M
[30] = target: T1, Dihydrofolate reductase (Rattus norvegicus); assay: Compound was tested for inhibitory activity against Dihydrofolate reductase of rat liver at 2400 M
[31] = target: T1, Dihydrofolate reductase (Rattus norvegicus); assay: Percent inhibition of compound against Dihydrofolate Reductase of rat liver at 27400 M
[32] = target: T1, Dihydrofolate reductase (Rattus norvegicus); assay: Compound was tested for inhibitory activity against Dihydrofolate reductase of rat liver at 2000 M
[33] = target: T1, Dihydrofolate reductase (Rattus norvegicus); assay: PCompound was tested for inhibitory activity against Dihydrofolate reductase of rat liver at 40000 M

inhibition [1]: 38%
SMILES: COc1cc(Cc2cnc(N)nc2N)cc(OC)c1OCCN

SMILES: COc1cc(Cc2cnc(N)nc2N)cc(OC)c1OC
Concentration (Oryctolagus cuniculus): 2 µg/mL | T1/2 (Mus musculus [2]): 0.76 h | T1/2 (Mus musculus [3]): 2.7 h

IC50 (Dihydrofolate reductase): 120 µM
SMILES: COc1cc(Cc2cnc(N)nc2N)cc(OC)c1C

IC50 (Dihydrofolate reductase): 250 µM
SMILES: COc1cc(Cc2cnc(N)nc2N)cc(OC)c1OCCCCl
ED50 (Escherichia coli [4]): 6.2 mg mouse-1 | ED50 (Escherichia coli [5]): 9.4 mg mouse-1 | ED50 (Escherichia coli [6]): >10 mg mouse-1 | ED50 (Klebsiella pneumoniae [7]): 1 mg mouse-1 | ED50 (Klebsiella pneumoniae [8]): >10 mg mouse-1 | Concentration (Mus musculus [9]): 41 µg/mL | Concentration (Mus musculus [10]): 7 µg/mL | Concentration (Mus musculus [11]): 15 µg/mL | Concentration (Mus musculus [12]): 0.7 µg/mL | Concentration (Mus musculus [13]): 31 µg/mL | Concentration (Mus musculus [14]): 2.9 µg/mL | Concentration (Mus musculus [15]): 7 µg/mL | Concentration (Mus musculus [16]): 0.24 µg/mL | Concentration (Mus musculus [17]): 26 µg/mL | Concentration (Mus musculus [18]): 1.3 µg/mL | T1/2 (Mus musculus [19]): 1.9 h | ED50 (Proteus vulgaris [20]): 8.2 mg mouse-1 | ED50 (Proteus vulgaris [21]): >10 mg mouse-1 | ED50 (Staphylococcus aureus [22]): 2.1 mg mouse-1 | ED50 (Staphylococcus aureus [23]): >10 mg mouse-1 | ED50 (Staphylococcus aureus [24]): 7.1 mg mouse-1 | ED50 (Streptococcus pyogenes [25]): 3.3 mg mouse-1 | T1/2 (Mus musculus [26]): 2.4 h | ED50 (Streptococcus pyogenes [27]): 7.2 mg mouse-1

inhibition [28]: 23%
SMILES: COc1cc(Cc2cnc(N)nc2N)cc(OC)c1OCC1CO1 (stereo not given)

inhibition [29]: 20%
SMILES: COc1cc(Cc2cnc(N)nc2N)cc(OC)c1OCC(=O)O

IC50 (Dihydrofolate reductase): 47 µM
SMILES: COc1cc(Cc2cnc(N)nc2N)cc(OC)c1OCc1ccccc1

IC50 (Dihydrofolate reductase): 200 µM
SMILES: CCCCCCOc1c(OC)cc(Cc2cnc(N)nc2N)cc1OC

IC50 (Dihydrofolate reductase): 1100 µM
SMILES: COC(=O)CCCCCOc1c(OC)cc(Cc2cnc(N)nc2N)cc1OC

inhibition [30]: 25%
SMILES: COc1cc(Cc2cnc(N)nc2N)cc(OC)c1OCCCCCCN1C(=O)c2ccccc2C1=O

inhibition [31]: 32%
SMILES: COc1cc(Cc2cnc(N)nc2N)cc(OC)c1OCC(O)CO (stereo not given)

IC50 (Dihydrofolate reductase): 50 µM
SMILES: COc1cc(Cc2cnc(N)nc2N)cc(OC)c1Oc1ccc([N+](=O)[O-])cc1

inhibition [1]: 20%
SMILES: COc1cc(Cc2cnc(N)nc2N)cc(OC)c1OCCCN1CCCCC1

IC50 (Dihydrofolate reductase): 296 µM
SMILES: COc1cc(Cc2cnc(N)nc2N)cc(OC)c1OCCCCCC(=O)O

IC50 (Dihydrofolate reductase): 54 µM
SMILES: COc1cc(Cc2cnc(N)nc2N)cc(OC)c1OCCCCN1C(=O)c2ccccc2C1=O

IC50 (Dihydrofolate reductase): > 400 µM
SMILES: COc1cc(Cc2cnc(N)nc2N)cc(OC)c1OCCO

inhibition [32]: 23%
SMILES: COc1cc(Cc2cnc(N)nc2N)cc(OC)c1OCc1ccc([N+](=O)[O-])cc1

inhibition [33]: 16%
SMILES: COCCOc1c(OC)cc(Cc2cnc(N)nc2N)cc1OC
Concentration (Oryctolagus cuniculus): 2 µg/mL
